Test results published in ChEMBL document CHEMBL4152190, “Microwave-assisted one-pot synthesis of new phenanthrene fused-tetrahydrodibenzo-acridinones as potential cytotoxic and apoptosis inducing agents” (Eur J Med Chem, 2018).
The source made the active and inactive calls. The calls are words filed in the database; no cut-off is given here.

Assays:
SK-OV-3 [1] = assay: Induction of apoptosis in human SKOV3 cells assessed as chromatin condensation at 0.1 to 0.5 uM after 24 hrs by […] staining-based fluorescence microscopic analysis; type: functional, cell-based
Procedure, shortened: (§1)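 SKOV-3 cells on coverslips (5×10^5/well), adhered 24 h, then exposed 24 h. Fixed in 4% formaldehyde 10 min at 4 °C, stained with […] (5 µg/mL) 30 min at room temperature, and nuclear morphology scored by fluorescence microscopy (ex 350/em 460 nm, 20×).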

SK-OV-3 [2] = assay: Cytotoxicity against human SKOV3 cells after 48 hrs by MTT assay; type: functional, cell-based; settings: SK-OV-3, 48 h
Procedure, shortened: (§2)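 ATCC lines grown in DMEM or RPMI with 10% FBS and antibiotic-antimycotic, 37 °C, 5% CO2. Seeded at 3×10^4 cells/well, 24 h before dosing with vehicle (DMSO) controls. […] Cisplatin as reference.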

SK-OV-3 [3] = assay: Inhibition of spheroid growth in human SKOV3 cells at 0.5 uM after 72 hrs by phase contrast microscopic analysis; type: functional, cell-based
Procedure, shortened: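 SKOV-3 cells (5000/well) in ultra-low-attachment round-bottom wells, grown 2 days to form spheroids, then exposed for 72 h. Spheroid growth and surface area assessed by phase contrast microscopy.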

SK-OV-3 [4] = assay: Cell cycle arrest in human SKOV3 cells assessed as accumulation of cells at G2/M phase at 0.2 uM after 24 hrs by propidium iodide staining-based flow cytometric analysis (reference value: 14.7%); type: functional
Procedure, shortened: (§3)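 SKOV-3 cells (1×10^6/well) exposed 24 h, trypsinised, washed in PBS, fixed in 70% ethanol 30 min at 4 °C, stained 15 min in the dark at room temperature with PBS containing propidium iodide, Triton X and DNase-free RNase A. DNA content read by flow cytometry (15,000 events per methods; legend cites 10,000 cells). G0/G1, S and G2/M percentages taken from instrument software.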

SK-OV-3 [5] = assay: Induction of apoptosis in human SKOV3 cells assessed as increase in pyknotic nuclei at 0.1 to 0.5 uM after 24 hrs by […] staining-based fluorescence microscopic analysis; type: functional, cell-based; procedure, shortened: as §1
SK-OV-3 [6] = assay: Induction of apoptosis in human SKOV3 cells assessed as nuclear fragmentation at 0.1 to 0.5 uM after 24 hrs by […] staining-based fluorescence microscopic analysis; type: functional, cell-based; procedure, shortened: as §1
SK-OV-3 [7] = assay: Induction of apoptosis in human SKOV3 cells assessed as increase in caspase3 activity at 0.5 uM using Ac-DEVDpNA as substrate pretreated for 24 hrs followed by substrate addition and measured for 2 hrs by colorimetric analysis relative to control; type: functional
Procedure, shortened: (§4)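 SKOV-3 cells (2×10^5/well) exposed 24 h, trypsinised, lysed 20 min, and lysate cleared at 15000 rpm for 10 min at 4 °C. Supernatant incubated with reaction buffer and Ac-DEVD-pNA 2 h at 37 °C, then read at 405 nm. Activity expressed as fold of untreated control (set to 1).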

SK-OV-3 [8] = assay: Induction of oxidative stress in human SKOV3 cells assessed as ROS generation by measuring fluorescence intensity at 0.1 uM after 24 hrs by carboxy-H2DCFDA dye-based flow cytometric analysis (reference value: 100%); type: functional
Procedure, shortened: (§5)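 SKOV-3 cells (2×10^5/well) exposed 24 h, trypsinised, and loaded with 10 µM carboxy-H2DCFDA in PBS 15 min at room temperature in the dark. After washing, green DCF fluorescence was read by flow cytometry and expressed as % of control (100%).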

SK-OV-3 [9] = assay: Induction of apoptosis in human SKOV3 cells assessed as disruption of mitochondrial membrane potential at 0.1 to 0.5 uM after 24 hrs by JC-1 dye-based fluorescence microscopic analysis; type: functional, cell-based
Procedure, shortened: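 SKOV-3 cells at 5×10^5 cells/mL, adhered overnight, exposed 24 h with DMSO-treated controls. Stained with JC-1 (5 µg/mL in PBS) 30 min at room temperature, washed, and imaged in red (J-aggregate) and green (monomer) channels by fluorescence microscopy at 20×.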

HeLa = assay: Cytotoxicity against human HeLa cells after 48 hrs by MTT assay; type: functional, cell-based; procedure, shortened: as §2
SK-OV-3 [10] = assay: Cell cycle arrest in human SKOV3 cells assessed as accumulation of cells at S phase at 0.5 uM after 24 hrs by propidium iodide staining-based flow cytometric analysis (reference value: 5%); type: functional; procedure, shortened: as §3
SK-OV-3 [11] = assay: Induction of apoptosis in human SKOV3 cells assessed as increase in horse shoe shaped nuclei at 0.1 to 0.5 uM after 24 hrs by […] staining-based fluorescence microscopic analysis; type: functional, cell-based; procedure, shortened: as §1
SK-OV-3 [12] = assay: Cell cycle arrest in human SKOV3 cells assessed as accumulation of cells at G2/M phase at 0.5 uM after 24 hrs by propidium iodide staining-based flow cytometric analysis (reference value: 14.7%); type: functional; procedure, shortened: as §3
SK-OV-3 [13] = assay: Induction of apoptosis in human SKOV3 cells assessed as increase in caspase3 activity at 0.1 uM using Ac-DEVDpNA as substrate pretreated for 24 hrs followed by substrate addition and measured for 2 hrs by colorimetric analysis relative to control; type: functional; procedure, shortened: as §4
Homo sapiens [14] = species on record: Homo sapiens; assay: Inhibition of F-actin polymerization in human SKOV3 cells assessed as induction of stress fibers disruption around nucleus at 0.1 to 0.5 uM after 24 hrs by rhodamine-phalloidin/[…] staining-based confocal fluorescence microscopic analysis; type: cell-based
Procedure, shortened: (§6)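 SKOV-3 cells (1×10^6/well) on coverslips, grown 24 h, then exposed 24 h. Washed, fixed in 4% paraformaldehyde in PBS, stained with rhodamine-phalloidin (F-actin) and […] (nuclei), mounted in anti-fade medium, and imaged by confocal microscopy at 20×.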

HEK-293T = assay: Cytotoxicity against human HEK293T cells after 48 hrs by MTT assay; type: cell-based; procedure, shortened: as §2
SK-OV-3 [15] = assay: Cell cycle arrest in human SKOV3 cells assessed as accumulation of cells at S phase at 0.2 uM after 24 hrs by propidium iodide staining-based flow cytometric analysis (reference value: 5%); type: functional; procedure, shortened: as §3
SK-OV-3 [16] = assay: Cell cycle arrest in human SKOV3 cells assessed as decrease in cells at G0/G1 phase at 0.1 to 0.5 uM after 24 hrs by propidium iodide staining-based flow cytometric analysis; type: functional; procedure, shortened: as §3
HT-1080 = assay: Cytotoxicity against human HT1080 cells after 48 hrs by MTT assay; type: functional, cell-based; settings: HT-1080, 48 h; procedure, shortened: as §2
SK-OV-3 [17] = assay: Cell cycle arrest in human SKOV3 cells assessed as accumulation of cells at S phase at 0.1 uM after 24 hrs by propidium iodide staining-based flow cytometric analysis (reference value: 5%); type: functional; procedure, shortened: as §3
PC-3 = assay: Cytotoxicity against human PC3 cells after 48 hrs by MTT assay; type: functional, cell-based; settings: PC-3, 48 h; procedure, shortened: as §2
[18] = Selectivity index, ratio of IC50 for cytotoxicity against human HEK293T cells to IC50 for cytotoxicity against human SKOV3 cells after 48 hrs by MTT assay; type: toxicity, cell-based; settings: HEK293T cells versus SKOV3 cells, read-out: Ratio IC50
SK-OV-3 [19] = assay: Cell cycle arrest in human SKOV3 cells assessed as accumulation of cells at G2/M phase at 0.1 uM after 24 hrs by propidium iodide staining-based flow cytometric analysis (reference value: 14.7%); type: functional; procedure, shortened: as §3
Homo sapiens [20] = species on record: Homo sapiens; assay: Inhibition of F-actin polymerization in human SKOV3 cells assessed as decrease in F-actin extensions at 0.1 to 0.5 uM after 24 hrs by rhodamine-phalloidin/[…] staining-based confocal fluorescence microscopic analysis; type: cell-based; procedure, shortened: as §6
SK-OV-3 [21] = assay: Induction of oxidative stress in human SKOV3 cells assessed as ROS generation by measuring fluorescence intensity at 0.1 to 0.5 uM after 24 hrs by carboxy-H2DCFDA dye-based flow cytometric analysis relative to untreated control; type: functional; procedure, shortened: as §5
SK-OV-3 [22] = assay: Induction of oxidative stress in human SKOV3 cells assessed as ROS generation by measuring fluorescence intensity at 0.5 uM after 24 hrs by carboxy-H2DCFDA dye-based flow cytometric analysis (reference value: 100%); type: functional; procedure, shortened: as §5
SK-OV-3 [23] = assay: Induction of apoptosis in human SKOV3 cells assessed as increase in caspase3 activity at 0.2 uM using Ac-DEVDpNA as substrate pretreated for 24 hrs followed by substrate addition and measured for 2 hrs by colorimetric analysis relative to control; type: functional; procedure, shortened: as §4
SK-OV-3 [24] = assay: Induction of oxidative stress in human SKOV3 cells assessed as ROS generation by measuring fluorescence intensity at 0.2 uM after 24 hrs by carboxy-H2DCFDA dye-based flow cytometric analysis (reference value: 100%); type: functional; procedure, shortened: as §5

Q: For `COc1cc2c3c(c4cc(OC)c(OC)cc4c2cc1OC)C(c1cccc(C(F)(F)F)c1)C1=C(CCCC1=O)N3` (stereo not drawn), which Activity (SK-OV-3 [1]) is on record?
A: Active

Q: What about the IC50 (SK-OV-3 [2]) of the same compound?
A: 0.24 µM

Q: And the inhibition (SK-OV-3 [3])?
A: Active

Q: And the Activity (SK-OV-3 [4])?
A: 33.5%

Q: And the Activity (SK-OV-3 [5])?
A: Active

Q: And the Activity (SK-OV-3 [6])?
A: Active

Q: What about the “fold change (FC)” value (SK-OV-3 [7]) of the same compound?
A: 3.78

Q: And the Activity (SK-OV-3 [8])?
A: 128.5%

Q: What about the Activity (SK-OV-3 [9]) of the same compound?
A: Active

Q: What about the IC50 (HeLa) of the same compound?
A: 4.38 µM

Q: And the Activity (SK-OV-3 [10])?
A: 14.1%

Q: What about the Activity (SK-OV-3 [11]) of the same compound?
A: Active

Q: What about the Activity (SK-OV-3 [12]) of the same compound?
A: 37.9%

Q: What about the “fold change (FC)” value (SK-OV-3 [13]) of the same compound?
A: 1.58

Q: What about the inhibition (Homo sapiens [14]) of the same compound?
A: Active

Q: And the IC50 (HEK-293T)?
A: 18.5 µM

Q: And the Activity (SK-OV-3 [15])?
A: 19.3%

Q: And the Activity (SK-OV-3 [16])?
A: Active

Q: And the IC50 (HT-1080)?
A: 3.89 µM

Q: And the Activity (SK-OV-3 [17])?
A: 2.3%

Q: What about the IC50 (PC-3) of the same compound?
A: 11.8 µM

Q: And the selectivity ratio at 48 h [18]?
A: 77

Q: And the Activity (SK-OV-3 [19])?
A: 22.6%

Q: And the inhibition (Homo sapiens [20])?
A: Active

Q: What about the “fold change (FC)” value (SK-OV-3 [21]) of the same compound?
A: 2

Q: And the Activity (SK-OV-3 [22])?
A: 204.76%

Q: And the “fold change (FC)” value (SK-OV-3 [23])?
A: 2.45

Q: And the Activity (SK-OV-3 [24])?
A: 150.3%
